Key:
[1] = test system: MMP-13 expressing SFs; assay: Fluorescence microscopy of beacon uptake and activation, SFs; assay type: cell-based, human; conditions: 2.5 μM, 24 h incubation, fluorescence microscopy Cy5 channel
Outline: (§1)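 Cells (patient-derived SFs or donated HUVECs) seeded at 5 × 10^3 per well in 8-chamber slides. After 24 h the medium was changed and test compound added to 2.5 µM final for a further 24 h. Cells washed, fixed in 4% paraformaldehyde for 20 min and mounted with DAPI. Imaged on an inverted microscope: Cy5 620/60 ex, 665 long-pass em; exposure 200 ms for SFs, 1500 ms for HUVECs.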

[2] = test system: HUVECs; assay: Fluorescence microscopy of beacon uptake and activation, HUVECs; assay type: cell-based, human; conditions: 2.5 μM, 24 h incubation, fluorescence microscopy Cy5 channel
Outline: as §1

Substance: Pyro-glgfrvgk-BHQ3 [DPPMMP13B]
- Intracellular pyro fluorescence in MMP-13 + SFs [1]: negligible fluorescence
- Intracellular pyro fluorescence in HUVECs (negligible MMP-13 expression) [2]: negligible fluorescence
